As a reminder, the Ki is the dissociation constant of the complex between target and ligand, obtained from inhibition or displacement. A high value points to weaker binding.

Experiment [1] deals with Measles morbillivirus. As to the kind of experiment: In vitro antiviral activity Virus rating (VR) determined by comparing CPE development in drug-treated cells (T) and virus control cells (C) against, measles. It is filed as functional. The method in brief:
(§1)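 Vero (African green monkey kidney) cells in 10% FBS DMEM, seeded 4 × 10^4 cells/well, confluent over 24 h at 37 °C, 5% CO2. Virus (amount giving full monolayer destruction in 72 h; HSV-2 strain 333, measles Edmonston, para 3 C243) adsorbed 30 min. Compound added after adsorption at seven 0.5-log steps, final 5 × 10^-6 to 5 × 10^-3 M. Duplicate infected wells, single uninfected wells for toxicity.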

For experiment [2], the system named is Vaccinia virus. As to the kind of experiment: In vitro antiviral activity Virus rating (VR) determined by comparing CPE development in drug-treated cells (T) and virus control cells (C) against, Vaccinia virus. It is filed as functional, Orthopoxvirus vaccinia.
The test system of experiment [3] is Human alphaherpesvirus 2. As to the kind of experiment: In vitro antiviral activity Virus rating (VR) determined by comparing CPE development in drug-treated cells (T) and virus control cells (C) against, Herpes simplex virus-2. Format: functional. In short, it runs like this:
as §1

In experiment [4] the test system is Human respirovirus 3. As to the kind of experiment: In vitro antiviral activity Virus rating (VR) determined by comparing CPE development in drug-treated cells (T) and virus control cells (C) against, parainfluenza type 3 (para 3). It is filed as functional. The method in brief: as §1
A short description of experiment [5]: Ability of inhibit mammalian uridine phosphorylase.
The target in experiment [6] is T1, Adenosine deaminase (Bos taurus, UniProt P56658).
T1 sequence (P56658 whole entry): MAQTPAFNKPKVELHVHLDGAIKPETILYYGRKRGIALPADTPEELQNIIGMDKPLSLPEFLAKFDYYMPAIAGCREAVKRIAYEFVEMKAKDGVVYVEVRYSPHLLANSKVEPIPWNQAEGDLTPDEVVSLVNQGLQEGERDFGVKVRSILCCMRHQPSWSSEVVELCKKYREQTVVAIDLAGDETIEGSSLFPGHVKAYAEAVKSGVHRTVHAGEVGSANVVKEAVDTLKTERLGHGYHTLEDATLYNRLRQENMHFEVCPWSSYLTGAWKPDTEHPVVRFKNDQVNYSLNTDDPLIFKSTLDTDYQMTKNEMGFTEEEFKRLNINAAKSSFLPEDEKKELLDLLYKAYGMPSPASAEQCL
As to the kind of experiment: Ability to inhibit adenosine deaminase. The method in brief:
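Calf intestine adenosine deaminase; substrate and inhibitor kinetic parameters measured spectrophotometrically.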

For `Nc1ncnc2c1ncn2C1CC(O)C(O)C(COP(=O)(O)O)O1` (stereo not given), the VR came to 0.24 in experiment [1], 0 in experiment [2], 0.44 in experiment [3] and 0.16 in experiment [4].

`Nc1ccn(C2CC(O)C(O)C(CO)O2)c(=O)n1` (stereo not given): the VR was determined as 0.5 in experiment [1], 0 in experiment [2], 0 in experiment [3] and 0.15 in experiment [4].

Take `Cc1cn(C2CC(O)C(O)C(CO)O2)c(=O)[nH]c1=O` (stereo not given): the Ki in experiment [5] amounted to 12 µM.

Take `Nc1ncnc2c1ncn2C1CC(O)C(O)C(CO)O1` (stereo not given): the VR in experiment [1] worked out at 0.9; in experiment [2], 0; in experiment [3], 0; in experiment [4], 0.35.

With `O=c1ccn(C2CC(O)C(O)C(COP(=O)(O)O)O2)c(=O)[nH]1` (stereo not given), the VR in experiment [1] was 0.44; in experiment [2], 0.28; in experiment [3] it was 0.74; in experiment [4], 0.64.

As to `Nc1ncnc2ncn(C3CC(O)C(O)C(CO)O3)c12` (stereo not given), the VR is on record as 0 in experiment [1], 0.22 in experiment [2], 0.08 in experiment [3] and 0 in experiment [4].

For the compound `Nc1nc(O)c2ncn(C3CC(O)C(O)C(CO)O3)c2n1` (stereo not given), the VR in experiment [1] amounted to 0.3; in experiment [2], 0.19; in experiment [3] it was 1.06; in experiment [4] it was 0.

Take `O=c1ccn(C2CC(O)C(O)C(CO)O2)c(=O)[nH]1` (stereo not given): the VR in experiment [1] is on record as 0; in experiment [2], 0.25; in experiment [3], 0.06; in experiment [4] it was 0.

Turning to `OCC1OC(n2cnc3c(O)ncnc32)CC(O)C1O` (stereo not given), the VR in experiment [1] turned out to be 0; in experiment [2] it was 0.1; in experiment [3], 0.07; in experiment [4] it was 0.06.

Regarding `Nc1nc(N)c2ncn(C3CC(O)C(O)C(CO)O3)c2n1` (stereo not given), the VR in experiment [1] was 0.54; in experiment [2], 0.22; in experiment [3] it was 0.62; in experiment [4] it was 0.25.

Regarding `Nc1ccn(C2CC(O)C(O)C(COP(=O)(O)O)O2)c(=O)n1` (stereo not given), the values for the VR in experiment [1], in experiment [2] and in experiment [4] were 0.06, 0.25 and 0.28, respectively.

For `Nc1nc(Cl)nc2c1ncn2C1CC(O)C(O)C(CO)O1` (stereo not given), the VR is reported as 0.05 in experiment [1], 0.04 in experiment [2], 0.34 in experiment [3] and 0 in experiment [4].

As for `OC[C@H]1O[C@@H](n2cnc3c(O)ncnc32)C[C@@H]1O` [DEOXYINOSINE], in experiment [6], affinity was put at a Ki of 150 µM.

In experiment [6], `OC[C@H]1O[C@@H](n2cnc3c(O)ncnc32)[C@H](O)[C@@H]1O` [INOSINE] came in with a Ki of 500 µM.

Turning to `Nc1ncnc2c1ncn2[C@@H]1C=C(CO)[C@@H](O)[C@H]1O` [NEOPLANOCIN A], the VR amounted to 0.75 in experiment [1], 1.38 in experiment [2], 1.39 in experiment [3] and 1.6 in experiment [4].

The values are drawn from ChEMBL document CHEMBL1123904, “Synthesis, structure, and biological activity of certain 2-deoxy-beta-D-ribo-hexopyranosyl nucleosides and nucleotides” (J Med Chem, 1987).
